Data: ChEMBL document CHEMBL1649125, “Efficacy of the novel diamidine compound 2,5-Bis(4-amidinophenyl)- furan-bis-O-Methlylamidoxime (Pafuramidine, DB289) against Trypanosoma brucei rhodesiense infection in vervet monkeys after oral administration” (2009)
Calls of active or inactive are those of the source. No cut-off for these calls is given here.

Tests used:
[1] = test system: Trypanosoma brucei rhodesiense; assay: Antitrypanosomal activity against Trypanosoma brucei rhodesiense infected in vervet monkey 463 assessed as time to detect CSF parasitosis at 1 mg/kg, po administered on day 7 post infection for 5 days measured after 14 to 21 days by microscopy; format: functional, organism-based; set-up: dose 1 mg/kg
How it was run: (§1)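 Trypanosomes and white cells in free-flowing CSF were counted by hemocytometer. Negative CSF was centrifuged and re-examined. Samples still negative were inoculated at 0.2 ml intraperitoneally into two mice each. Drug was given once daily by oral gavage: 5 days from day 7 p.i., or 10 days from day 28 p.i.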

[2] = test system: Trypanosoma brucei rhodesiense; assay: Antitrypanosomal activity against Trypanosoma brucei rhodesiense infected in vervet monkey assessed as change in packed cell volume at 3 mg/kg, po administered on day 7 post infection for 5 days; format: functional
How it was run: (§2)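 Vervet monkeys, three per group, were infected intravenously with T. b. rhodesiense KETRI 2537. From day 7 p.i., a drug suspension was given by oral gavage once daily for 5 consecutive days. Packed cell volume was expressed as % change from the group's mean preinfection value. PCV was read at day 0 p.t., day 28 p.t. and endpoint, with follow-up to 180 days p.t.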

[3] = test system: Trypanosoma brucei rhodesiense; assay: Antitrypanosomal activity against Trypanosoma brucei rhodesiense infected in vervet monkey assessed as change in packed cell volume at 10 mg/kg, po administered on day 28 post infection for 10 days measured on day 28 post treatment; format: functional
How it was run: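 Three vervet monkeys were infected intravenously with T. b. rhodesiense KETRI 2537 and treated in late-stage disease. From day 28 p.i., a drug suspension was given by oral gavage once daily for 10 consecutive days. PCV was reported as % change from the mean preinfection value at day 0 p.t., day 28 p.t. and endpoint. Monitoring continued up to 180 days p.t.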

[4] = test system: Trypanosoma brucei rhodesiense; assay: Antitrypanosomal activity against Trypanosoma brucei rhodesiense infected in vervet monkey assessed as body weight change at 3 mg/kg, po administered on day 7 post infection for 5 days measured on day 28 post treatment; format: functional
How it was run: (§3)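 Body weight change is given as percent of the mean preinfection weight (n=3 per group). It was recorded at day 0 p.t., day 28 p.t. and end point. Oral gavage was once daily: 5 days from day 7 p.i., or 10 days from day 28 p.i.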

[5] = test system: Trypanosoma brucei rhodesiense; assay: Antitrypanosomal activity against Trypanosoma brucei rhodesiense infected in vervet monkey 486 assessed as cure from infection at 10 mg/kg, po administered on day 7 post infection for 5 days; format: functional, organism-based; set-up: dose 10 mg/kg
How it was run: (§4)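 Vervet monkeys (n=3 per group), infected with T. b. rhodesiense KETRI 2537. Dosed by oral gavage with a suspension once daily for 5 consecutive days from day 7 p.i. Cure meant no trypanosomes over 180 days p.t. in blood (wet film, HCT) or CSF (hemocytometer, centrifugation), with mouse subinoculation of negative samples.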

[6] = test system: Trypanosoma brucei rhodesiense; assay: Antitrypanosomal activity against Trypanosoma brucei rhodesiense infected in vervet monkey assessed as body weight change at 1 mg/kg, po administered on day 7 post infection for 5 days; format: functional; how it was run: as §3
[7] = test system: Trypanosoma brucei rhodesiense; assay: Antitrypanosomal activity against Trypanosoma brucei rhodesiense infected in vervet monkey 501 assessed as time to detect CSF parasitosis at 10 mg/kg, po administered on day 28 post infection for 10 days measured after 7 to 14 days; format: functional, organism-based; set-up: dose 10 mg/kg; how it was run: as §1
[8] = test system: Trypanosoma brucei rhodesiense; assay: Antimicrobial activity against Trypanosoma brucei rhodesiense infected in vervet monkeys assessed as cure from infection at 10 mg/kg, po administered for 10 days
[9] = test system: Trypanosoma brucei rhodesiense; assay: Antitrypanosomal activity against Trypanosoma brucei rhodesiense infected in vervet monkey assessed as change in packed cell volume at 10 mg/kg, po administered on day 7 post infection for 5 days; format: functional; how it was run: as §2
[10] = test system: Trypanosoma brucei rhodesiense; assay: Antitrypanosomal activity against Trypanosoma brucei rhodesiense infected in vervet monkey 471 assessed as time to detect CSF parasitosis at 10 mg/kg, po administered on day 14 post infection for 5 days measured after 7 to 14 days; format: functional, organism-based; set-up: dose 10 mg/kg
[11] = test system: Trypanosoma brucei rhodesiense; assay: Antimicrobial activity against Trypanosoma brucei rhodesiense infected in vervet monkeys assessed as cure from infection at 3 mg/kg, po administered on day 7 post infection for 5 days; format: functional, organism-based; set-up: dose 3 mg/kg; how it was run: as §4
[12] = test system: Trypanosoma brucei rhodesiense; assay: Antitrypanosomal activity against Trypanosoma brucei rhodesiense infected in vervet monkey 520 assessed as time to detect CSF parasitosis at 10 mg/kg, po administered on day 28 post infection for 10 days measured after 7 to 14 days; format: functional; how it was run: as §1
[13] = test system: Trypanosoma brucei rhodesiense; assay: Antitrypanosomal activity against Trypanosoma brucei rhodesiense infected in vervet monkey 485 assessed as time to detect CSF parasitosis at 1 mg/kg, po administered on day 7 post infection for 5 days measured after 14 to 21 days by microscopy; format: functional; how it was run: as §1
[14] = test system: Trypanosoma brucei rhodesiense; assay: Antitrypanosomal activity against Trypanosoma brucei rhodesiense infected in vervet monkey 471 assessed as time to detect CSF parasitosis at 10 mg/kg, po administered on day 14 post infection for 5 days measured after 14 to 21 days by microscopy; format: functional, organism-based; set-up: dose 10 mg/kg
[15] = test system: Trypanosoma brucei rhodesiense; assay: Antitrypanosomal activity against Trypanosoma brucei rhodesiense infected in vervet monkey 454 assessed as cure from infection at 10 mg/kg, po administered on day 7 post infection for 5 days; format: functional, organism-based; set-up: dose 10 mg/kg; how it was run: as §4
[16] = test system: Trypanosoma brucei rhodesiense; assay: Antitrypanosomal activity against Trypanosoma brucei rhodesiense infected in vervet monkey 483 assessed as time to detect CSF parasitosis at 3 mg/kg, po administered on day 7 post infection for 5 days measured after 14 to 21 days by microscopy; format: functional; how it was run: as §1
[17] = test system: Trypanosoma brucei rhodesiense; assay: Antitrypanosomal activity against Trypanosoma brucei rhodesiense infected in vervet monkey assessed as change in packed cell volume at 10 mg/kg, po administered on day 7 post infection for 5 days measured on day 28 post treatment; format: functional; how it was run: as §2
[18] = test system: Trypanosoma brucei rhodesiense; assay: Antitrypanosomal activity against Trypanosoma brucei rhodesiense infected in vervet monkey 482 assessed as time to detect CSF parasitosis at 3 mg/kg, po administered on day 7 post infection for 5 days measured after 14 to 21 days by microscopy; format: functional; how it was run: as §1
[19] = test system: Trypanosoma brucei rhodesiense; assay: Antitrypanosomal activity against Trypanosoma brucei rhodesiense infected in vervet monkey 484 assessed as time to detect CSF parasitosis at 1 mg/kg, po administered on day 7 post infection for 5 days measured after 7 to 14 days; format: functional; how it was run: as §1
[20] = test system: Trypanosoma brucei rhodesiense; assay: Antitrypanosomal activity against Trypanosoma brucei rhodesiense infected in vervet monkey assessed as body weight change at 10 mg/kg, po administered on day 28 post infection for 10 days measured on day 28 post treatment; format: functional; how it was run: as §3
[21] = test system: Trypanosoma brucei rhodesiense; assay: Antitrypanosomal activity against Trypanosoma brucei rhodesiense infected in vervet monkey 482 assessed as time to detect parasitemia at 3 mg/kg, po administered on day 7 post infection for 5 days; format: functional
How it was run: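 Parasitemia was monitored from 3 days p.i. in ear-prick or inguinal venous blood. Methods were wet-film microscopy (detection limit 10^5 trypanosomes/ml) and hematocrit centrifugation technique (detection limit 10^3 trypanosomes/ml). Drug was given once daily by oral gavage: 5 days from day 7 p.i., or 10 days from day 28 p.i.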

[22] = test system: Trypanosoma brucei rhodesiense; assay: Antitrypanosomal activity against Trypanosoma brucei rhodesiense infected in vervet monkey assessed as change in packed cell volume at 10 mg/kg, po administered on day 14 post infection for 5 days; format: functional
[23] = test system: Trypanosoma brucei rhodesiense; assay: Antitrypanosomal activity against Trypanosoma brucei rhodesiense infected in vervet monkey 463 assessed as time to detect CSF parasitosis at 1 mg/kg, po administered on day 7 post infection for 5 days measured after 7 to 14 days; format: functional, organism-based; set-up: dose 1 mg/kg; how it was run: as §1
[24] = test system: Trypanosoma brucei rhodesiense; assay: Antitrypanosomal activity against Trypanosoma brucei rhodesiense infected in vervet monkey 478 assessed as cure from infection at 10 mg/kg, po administered on day 14 post infection for 5 days
[25] = test system: Trypanosoma brucei rhodesiense; assay: Antitrypanosomal activity against Trypanosoma brucei rhodesiense infected in vervet monkey assessed as body weight change at 10 mg/kg, po administered on day 7 post infection for 5 days; format: functional; how it was run: as §3

In the case of CONC(=N)c1ccc(-c2ccc(-c3ccc(C(=N)NOC)cc3)o2)cc1 [PAFURAMIDINE], the Time [1] is reported as “inactive”, the Activity [2] is reported as -9.4% and the Activity [3] is reported as -9.1%. For the same compound, the Activity [4] was -6.6%, the Time [5] was “Active” and the Activity [6] was -2.2%. The Time [7] was “inactive”, the Activity [8] was “inactive” and the Activity [9] was -5.8%. The Time [10] was “inactive”, the Activity [11] was “Active” and the Time [12] was 119 days. For the same compound, the Time [13] was 21 days, the Time [14] was “inactive” and the Time [15] was “Active”. The Time [16] was 55 days, the Activity [17] was -1.6% and the Time [18] was 21 days. For the same compound, the Time [19] was 7 days, the Activity [20] was -8.1% and the Time [21] was 55 days. For the same compound, the Activity [22] was -25.8%, the Time [23] was “inactive” and the Time [24] was “Active”. It also gave an Activity [25] of -6.3%.
